Compound activity deposited in PubChem BioAssay by Sanford-Burnham Center for Chemical Genomics.
G6PDH CS: counter-screen for G6PDH assay hits: L. mesenteroides G6PDH inhibition; Purified L. mesenteroides G6PDH, diaphorase/resazurin coupled fluorescence, 45 min; inhibition, % at 5 µM; 0.12% of 200,000 active; AID 1020; in the data active = inhibition above about 50%
Diaph inh CS: inhibits diaphorase or chemically oxidizes, flagging diaphorase assay artifacts; diaphorase resazurin-to-resorufin fluorescence, NADH, 16 min; bacterial (C. kluyveri) enzyme, not human; 0.69% of 190,000 active; inhibition, % at 20 µM; AID 1217;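 active = primary screen inhibition at 20 µM above a set limit, cut at about 50% in these data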;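 note: plate controls were DMSO with full reaction for no effect and wells lacking NADH for full effect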
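Detection: fluorescence of resorufin formed from resazurin, Ex 544/Em 590 nm; test system: Clostridium kluyveri diaphorase enzyme; amount: 0.14 U/mL diaphorase, enzyme working solution; times: 16-min room-temperature incubation before reading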
Diaph act CS: counter-screen for diaphorase-based assays: diaphorase activators and chemical reducers | Diaphorase/resazurin coupled assay, resorufin fluorescence, 16 min; stronger effect = higher value; 1 = vehicle wells, 0 = NADH-free wells | activation factor at 20 µM | 0.005% of 190,000 active;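 active = diaphorase activity raised at least twofold by the compound at 20 µM; inactive = activation factor below 2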
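Material: purified diaphorase enzyme from Clostridium kluyveri / Medium: HEPES pH 7.4 buffer with MgCl2 and Tween 20 / Schedule: enzyme reaction of 16 min at room temperature / Measured by: resorufin fluorescence, excitation 544 nm, emission 590 nm / Evaluation: rise in resorufin formation, marking diaphorase activation or chemical reduction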
PfGluPho inh: PfG6PD (Plasmodium falciparum) enzyme inhibition; AID 504690; inhibition, % at 20 µM; PfGluPho enzyme, NADPH resazurin-diaphorase fluorescence; 0.78% of 350,000 active;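 active = inhibition reaching at least a set limit at 20 µM in the primary screen, cut at about 59% in these data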;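 note: 0% = DMSO wells with substrate and 100% = DMSO wells lacking glucose-6-phosphate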
HKDC1 inh: inhibitors of human hexokinase HKDC1 | Q2TB90 | inhibition, % at 20 µM | 0.16% of 340,000 active | recombinant HKDC1, G6PDH/diaphorase resazurin coupled fluorescence;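 active = inhibition above about 35% when tested at 20 µM, limit read from the data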;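 note: plate controls were DMSO wells with enzyme for no effect and DMSO wells lacking enzyme for full effect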
Target sequence (Q2TB90 whole entry, looked up): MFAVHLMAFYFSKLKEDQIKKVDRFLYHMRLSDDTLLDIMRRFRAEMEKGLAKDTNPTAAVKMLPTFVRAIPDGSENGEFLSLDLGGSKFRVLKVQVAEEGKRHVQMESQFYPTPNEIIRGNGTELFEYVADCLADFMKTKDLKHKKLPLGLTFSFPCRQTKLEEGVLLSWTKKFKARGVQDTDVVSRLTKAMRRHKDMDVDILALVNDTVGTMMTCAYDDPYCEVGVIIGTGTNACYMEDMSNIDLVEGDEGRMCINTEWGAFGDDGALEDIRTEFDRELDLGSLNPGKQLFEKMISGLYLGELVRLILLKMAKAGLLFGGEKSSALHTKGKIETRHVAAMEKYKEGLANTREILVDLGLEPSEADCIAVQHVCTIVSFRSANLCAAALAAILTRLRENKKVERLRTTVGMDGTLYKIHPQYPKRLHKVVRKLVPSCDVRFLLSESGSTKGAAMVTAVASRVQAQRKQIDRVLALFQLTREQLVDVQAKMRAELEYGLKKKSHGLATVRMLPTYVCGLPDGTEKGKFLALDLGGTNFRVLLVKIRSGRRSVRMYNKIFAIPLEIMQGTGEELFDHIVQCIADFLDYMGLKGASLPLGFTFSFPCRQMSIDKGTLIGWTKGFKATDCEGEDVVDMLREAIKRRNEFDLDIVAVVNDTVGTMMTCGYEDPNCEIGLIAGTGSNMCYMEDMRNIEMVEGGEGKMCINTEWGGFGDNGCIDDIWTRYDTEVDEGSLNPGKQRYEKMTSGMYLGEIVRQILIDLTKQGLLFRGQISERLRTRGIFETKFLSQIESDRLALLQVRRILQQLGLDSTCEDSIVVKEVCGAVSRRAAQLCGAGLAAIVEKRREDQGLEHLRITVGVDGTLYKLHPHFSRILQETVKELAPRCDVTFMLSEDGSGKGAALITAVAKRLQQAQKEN
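Assay system: in-house recombinant HK5 (HKDC1) enzyme. Input: HKDC1 at 5 µg/mL. Medium: Tris pH 8.0 buffer with MgCl2, Tween-20, BSA, BME. Dosing: single 20 µM dose. Schedule: 90 min reaction incubation at room temperature, dark. Signal: resazurin-to-resorufin fluorescence via G6PDH and diaphorase coupling, 525/613 nm. Controls: DMSO-enzyme wells negative, buffer-substituted wells positive.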
PfG6PD confirm: PfG6PD inhibition, single-dose confirmed | shares compounds with PfGluPho inh | recombinant PfGluPho, NADPH-diaphorase-resazurin fluorescence | inhibition, % at 20 µM | 34% of 2,400 active | AID 504753;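 active = inhibition of at least 50% at 20 µM in any single replicate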;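 note: 0% = DMSO with substrate and 100% = DMSO lacking glucose-6-phosphate substrate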
Diaph ctr 10uM: counter-screen for P. falciparum G6PD inhibitors: diaphorase inhibitors, oxidizers; shares compounds with PfGluPho inh; diaphorase-coupled resazurin reduction, fluorescence, NADPH 10 uM; inhibition, % at 20 µM; 39% of 820 active; AID 504862;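 active = average inhibition reaching 50% or more with the compound at 20 µM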;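 note: resorufin red fluorescence formed as diaphorase reduces resazurin using NADPH; 0% = DMSO with enzyme and 100% = DMSO without enzyme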
Diaphorase 30uM: counter-screen for P. falciparum G6PD inhibitors: diaphorase inhibitors, oxidizers. shares compounds with PfGluPho inh. Diaphorase/resazurin coupled assay, resorufin fluorescence, 30 uM NADPH. inhibition, % at 20 µM. 29% of 820 active. AID 504863;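 active = inhibition averaging 50% or more, tested at 20 µM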;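 note: 0% = DMSO with enzyme and 100% = DMSO wells lacking diaphorase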
Active calls of the source: *; nt = not tested or not shown. In the library only some 1.2% were active in any assay of this set; here they are far more common.

SMILES | G6PDH CS | Diaph inh CS | Diaph act CS | PfGluPho inh | HKDC1 inh | PfG6PD confirm | others
CN(C)CCNC(=O)c1cccc2ccc(-c3ccc(-c4ccccc4)cc3)nc12 | nt | nt | nt | 95* | -5 | 15
NC(=O)C1CC2(C1)CC(C(N)=O)C2 (configuration not stated) | nt | nt | nt | -11 | -11 | nt
O=[N+]([O-])c1cc2no[n+]([O-])c2cc1N1CCCCC1 | nt | nt | nt | 129* | 0 | 111* | Diaph ctr 10uM=80*;Diaphorase 30uM=58*
CCN1CCN(C(=S)c2ccc(Cl)c(Cl)c2)CC1 | -5 | 10 | 0.9 | 59* | -2 | 55* | Diaph ctr 10uM=24;Diaphorase 30uM=-16
COc1ccccc1NC(=O)Nc1sccc1-c1nc2ccccc2s1 | nt | nt | nt | 78* | -3 | 22
COc1ccc(-c2cn3cc(Cl)ccc3n2)cc1OC | 9 | 8 | 0.9 | 133* | -2 | 77* | Diaph ctr 10uM=62*;Diaphorase 30uM=57*
Cn1c(=O)[nH]c(=O)c2c1nc(N1CCNCC1)n2Cc1ccccc1 | nt | nt | nt | 5 | -1 | nt
O=C(COC(=O)c1cc(S(=O)(=O)N2CCOCC2)c(Cl)cc1Cl)c1ccc[nH]1 | nt | nt | nt | 13 | -4 | nt
CCC1=NN2C(=N)/C(=C\c3cccn3-c3ccc(Cl)cc3)C(=O)N=C2S1 | -9 | 25 | 0.8 | -11 | -10 | nt
CCN1CCN(C(=S)Nc2ccc(Cl)c(Cl)c2)CC1 | 12 | 11 | 0.9 | 6 | -2 | nt
CC(C)(C)c1ccc(N=C2SCC(=O)N2Cc2cccs2)cc1 | nt | nt | nt | 64* | 3 | -20
CC(=O)c1cc(C)c(OC(=O)c2ccccc2)c(C)c1 | nt | nt | nt | 1 | 0 | nt
O=C1CCC[C@@H]2[C@@H](Cc3ccccc3)[C@H](N3CCN(c4ccccc4)CC3)C[C@@H]3CCN1[C@@H]32 | nt | nt | nt | 107* | 2 | 56* | Diaph ctr 10uM=60*;Diaphorase 30uM=47
Nc1ccccc1SCc1csc(-c2ccc(Cl)cc2)n1 | nt | nt | nt | 60* | -1 | 5
C[C@@H]1CN([C@@H](C)CO)S(=O)(=O)c2ccc(Br)cc2O[C@@H]1CN(C)C(=O)NC1CCCCC1 | nt | nt | nt | -2 | nt | nt
Cc1cc(Cl)ccc1OCCCC(=O)N/N=C/c1cccc([N+](=O)[O-])c1 | 9 | -4 | 1 | 112* | 8 | 94* | Diaph ctr 10uM=81*;Diaphorase 30uM=57*
O=c1c2ccccc2sc2ccc(C#CC3(O)CCCCC3)cc12 | nt | nt | nt | 46 | 7 | nt
CCn1c(N)c(C(=O)NC)sc1=S | 3 | 7 | 0.9 | 80* | -24 | 50* | Diaph ctr 10uM=-27;Diaphorase 30uM=-20
Cc1nc(SCC(=O)c2ccc(F)cc2)n[nH]1 | 16 | 10 | 0.9 | 63* | -4 | -15
Fc1ccc(-[n+]2nc(Nc3ccccc3)sc2-c2c3ccccc3cc3ccccc23)cc1 | nt | nt | nt | 132* | 4 | 82* | Diaph ctr 10uM=78*;Diaphorase 30uM=60*
COc1cc(C=C2CCCC(=Cc3ccc(OCC4CO4)c(OC)c3)C2=O)ccc1OCC1CO1 (configuration not stated) | nt | nt | nt | 5 | nt | nt
CCn1c(C)cc(C(=O)COC(=O)CNC(=O)c2ccco2)c1C | nt | nt | nt | 8 | nt | nt
COC(=O)C(C)Sc1ncnc2c1nnn2-c1ccc(F)cc1 (configuration not stated) | 3 | 16 | 0.8 | -13 | -7 | nt
CC1CN(c2ccccc2)NC1=O (configuration not stated) | -4 | -5 | 1.1 | 106* | 10 | 107* | Diaph ctr 10uM=13;Diaphorase 30uM=15
COc1cccc(Nc2n[nH]c(=S)s2)c1 | 4 | 22 | 0.8 | 62* | -10 | 5
SMILES | G6PDH CS | Diaph inh CS | Diaph act CS | PfGluPho inh | HKDC1 inh | PfG6PD confirm | others
O=C(CSc1ccccc1)Nc1nnc(COc2ccc(Cl)cc2)s1 | 18 | 8 | 0.9 | 78* | -26 | 43
CC(Nc1ccc(N2CCOCC2)cc1)C(=O)N1c2ccccc2CC1C (configuration not stated) | nt | nt | nt | 69* | 10 | -9
NC(=O)N/N=C/c1ccc(-n2nncc2-c2ccc(Cl)cc2)cc1 | nt | nt | nt | 77* | -1 | 50* | Diaph ctr 10uM=48;Diaphorase 30uM=50
O=C(CCCOc1ccc(Cl)cc1Cl)N/N=C/c1ccc(Cl)cc1 | -5 | 5 | 0.9 | 62* | -7 | 21
NC(=S)NN=C1CSSC1 | nt | nt | nt | 14 | nt | nt
Nc1[nH]n(-c2ccccc2)c(=O)c1N=Nc1ccc2ncsc2c1 | nt | nt | nt | 67* | -5 | 19
Cc1onc(-c2ccccc2)c1C(=O)Nc1nnc(COc2ccc(Cl)cc2)s1 | -17 | 27 | 0.7 | 78* | -21 | 49
COC1C=CC=C(C)C(=O)NC2=CC(=O)C(N)=C(CC(C)CC(OC)C(O)C(C)C=C(C)C1OC(N)=O)C2=O (configuration not stated) | nt | nt | nt | -40 | 6 | nt
CC1OC(Oc2c(-c3cc(O)c(O)c(O)c3)oc3cc(O)cc(O)c3c2=O)C(O)C(O)C1O (configuration not stated) | nt | nt | nt | 31 | 5 | nt
Cc1cc(S(=O)(=O)N2CCC3(CC2)OCCO3)c(C)cc1Cl | nt | nt | nt | -5 | -5 | nt
Cc1ccc(-c2nn(C)c(=O)c3ccccc23)cc1CNC(=O)/C=C/c1ccccc1 | 0 | -7 | 1.1 | 77* | 4 | 76* | Diaph ctr 10uM=59*;Diaphorase 30uM=50
CCCCCCCCC(=O)N/N=C/c1cccc(Br)c1 | 12 | 12 | 0.9 | 81* | 22 | 11
CCOc1ccc(-c2nnc3ccc(SCC(=O)N4CCCCC4)nn23)cc1 | -33 | 27 | 0.7 | 25 | 3 | nt
O=C(NCCc1ccccc1)c1ccc2nc(-c3ccco3)c(-c3ccco3)nc2c1 | 25 | 49 | 0.5 | 60* | 22 | 30
Cc1ccc(S(=O)(=O)N2CCOCC2)cc1NC(=O)c1cc(-c2ccccn2)nc2ccccc12 | nt | nt | nt | 10 | -3 | nt
CC(=O)Nc1ccc(S(=O)(=O)NNc2ccc([N+](=O)[O-])cc2)cc1 | nt | nt | nt | 75* | 2 | 33
O=C(O)C1C=CC(C(=O)O)c2ccccc21 (configuration not stated) | nt | nt | nt | 2 | nt | nt
Cc1ccc(-c2c3c(nc4sc(C(N)=O)c(N)c24)CCCC3)o1 | 10 | 31 | 0.7 | 15 | 3 | nt
CSC(=S)NN=C(C)c1cccc(C)n1 | nt | nt | nt | 95* | -37 | 30
CCN(CC#CCC(O)(c1ccccc1)C1CCCC1)C(C)C (configuration not stated) | 8 | 9 | 0.9 | 1 | -2 | nt
O=C1c2cc(CO)cc(O)c2C(=O)c2c(O[C@@H]3OC(CO)[C@@H](O)[C@@H](O)[C@@H]3O)cccc21 (some centres not stated) | nt | nt | nt | -2 | 9 | nt
COc1ccccc1/C=N/NC(=O)CNC(=O)c1ccccc1 | nt | nt | nt | -9 | -9 | nt
Cc1ccc(Cc2c(-c3ccc(Cl)cc3)nc3cc(C)ccn23)cc1 | nt | nt | nt | 96* | nt | 3
